Data: ChEMBL document CHEMBL3259712, “New 5-unsubstituted dihydropyridines with improved CaV1.3 selectivity as potential neuroprotective agents against ischemic injury” (J Med Chem, 2014)

System: SH-SY5Y
Assay: Neuroprotective activity against rotenone-oligomycin A-induced oxidative stress in human SH-SY5Y cells assessed as protection incubated with rot/oligo for 8 hrs followed by treated with compound at 5 uM for 16 hrs by MTT assay relative to control
Type: functional
Details: not given
How it was run: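 SH-SY5Y cells cultured 24 h, then exposed to rotenone/oligomycin A (30/10 μM) for 8 h at 37 °C. Stressor was removed and cells incubated 16 h with compound in 1% FBS medium. Melatonin 0.3 μM was the positive control, and compounds were used at 5 μM. Viability by MTT; % protection against basal as 100%, normalized to rot/olig toxicity; five to seven cultures in triplicate.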

| Structure (SMILES) | Activity [%] |
| --- | --- |
| CC1=C(C(=O)SC(C)(C)C)C(c2ccc(C)cc2)C=C(c2ccccc2)N1 (stereo not drawn) | 43.3 |
| CCOC(=O)C1=C(C)NC(c2ccc(Cl)cc2)=CC1c1cccc(OC)c1 (stereo not drawn) | 20.5 |
| CCCC1=C(C(=O)OCC)C(c2ccccc2)C=C(c2ccccc2)N1 (stereo not drawn) | 34.8 |
| CCOC(=O)C1=C(C)NC(c2ccc(C)cc2)=CC1c1cccs1 (stereo not drawn) | 25.6 |

Target: Voltage-dependent L-type calcium channel subunit alpha-1D (Homo sapiens, UniProt Q01668)
Sequence (Q01668 whole entry): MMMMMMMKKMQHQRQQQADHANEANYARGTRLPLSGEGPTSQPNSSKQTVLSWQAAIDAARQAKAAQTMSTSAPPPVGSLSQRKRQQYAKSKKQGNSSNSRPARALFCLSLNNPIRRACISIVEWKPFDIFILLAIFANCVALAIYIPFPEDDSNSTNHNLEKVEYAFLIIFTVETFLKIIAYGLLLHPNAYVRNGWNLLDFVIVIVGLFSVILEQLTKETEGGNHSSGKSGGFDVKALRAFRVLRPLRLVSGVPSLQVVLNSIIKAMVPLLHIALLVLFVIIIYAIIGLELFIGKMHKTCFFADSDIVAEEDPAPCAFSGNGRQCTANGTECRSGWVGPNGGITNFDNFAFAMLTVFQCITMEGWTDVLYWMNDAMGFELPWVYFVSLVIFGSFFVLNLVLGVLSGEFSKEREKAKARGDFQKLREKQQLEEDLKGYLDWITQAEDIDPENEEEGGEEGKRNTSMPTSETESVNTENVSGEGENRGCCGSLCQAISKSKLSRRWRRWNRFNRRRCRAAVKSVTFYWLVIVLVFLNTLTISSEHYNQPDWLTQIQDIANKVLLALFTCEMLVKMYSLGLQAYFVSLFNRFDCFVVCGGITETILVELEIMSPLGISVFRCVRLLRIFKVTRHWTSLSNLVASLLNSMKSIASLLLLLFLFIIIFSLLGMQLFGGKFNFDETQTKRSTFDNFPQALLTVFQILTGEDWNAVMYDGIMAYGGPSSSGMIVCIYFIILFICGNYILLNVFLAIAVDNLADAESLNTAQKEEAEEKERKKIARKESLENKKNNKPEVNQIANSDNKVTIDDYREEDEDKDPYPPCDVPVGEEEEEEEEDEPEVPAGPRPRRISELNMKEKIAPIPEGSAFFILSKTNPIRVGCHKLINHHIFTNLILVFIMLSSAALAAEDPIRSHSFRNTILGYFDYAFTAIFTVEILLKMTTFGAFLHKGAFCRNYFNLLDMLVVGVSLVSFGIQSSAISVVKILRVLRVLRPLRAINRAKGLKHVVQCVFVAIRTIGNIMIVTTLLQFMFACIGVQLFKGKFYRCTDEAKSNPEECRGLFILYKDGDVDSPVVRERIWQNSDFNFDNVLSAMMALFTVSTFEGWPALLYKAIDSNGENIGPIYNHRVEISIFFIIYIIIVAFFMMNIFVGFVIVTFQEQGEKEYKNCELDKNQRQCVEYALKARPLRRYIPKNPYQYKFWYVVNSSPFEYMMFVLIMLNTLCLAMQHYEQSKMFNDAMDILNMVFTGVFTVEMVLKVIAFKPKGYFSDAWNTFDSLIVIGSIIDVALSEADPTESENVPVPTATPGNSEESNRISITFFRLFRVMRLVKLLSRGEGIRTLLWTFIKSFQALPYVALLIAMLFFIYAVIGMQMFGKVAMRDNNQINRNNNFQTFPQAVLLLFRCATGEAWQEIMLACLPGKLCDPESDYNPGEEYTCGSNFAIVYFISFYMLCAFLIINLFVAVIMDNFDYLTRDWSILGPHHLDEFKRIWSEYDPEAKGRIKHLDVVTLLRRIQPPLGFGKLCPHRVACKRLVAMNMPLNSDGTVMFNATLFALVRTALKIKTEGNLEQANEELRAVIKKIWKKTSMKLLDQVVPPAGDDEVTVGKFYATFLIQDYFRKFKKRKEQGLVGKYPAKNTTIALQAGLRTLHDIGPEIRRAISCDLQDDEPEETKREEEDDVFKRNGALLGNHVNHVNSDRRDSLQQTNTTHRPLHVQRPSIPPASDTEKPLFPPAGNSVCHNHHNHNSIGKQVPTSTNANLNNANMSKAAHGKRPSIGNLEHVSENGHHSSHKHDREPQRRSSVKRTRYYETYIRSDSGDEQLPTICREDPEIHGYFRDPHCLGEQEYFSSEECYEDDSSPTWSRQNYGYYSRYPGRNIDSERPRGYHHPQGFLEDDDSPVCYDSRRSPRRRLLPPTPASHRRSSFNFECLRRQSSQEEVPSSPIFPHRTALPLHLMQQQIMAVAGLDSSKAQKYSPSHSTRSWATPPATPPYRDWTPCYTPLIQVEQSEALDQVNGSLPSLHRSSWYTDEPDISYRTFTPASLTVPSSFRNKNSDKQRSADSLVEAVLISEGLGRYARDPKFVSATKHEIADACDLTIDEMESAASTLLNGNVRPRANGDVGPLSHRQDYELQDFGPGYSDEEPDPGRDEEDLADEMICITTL
Assay: Inhibition of human Cav1.3 channel in human SH-SY5Y cells assessed as 70 mM K+ induced calcium elevation compound treated 15 mins before stimulus by Fluo-4/AM assay
Type: cell-based
Details: not given
How it was run: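 SH-SY5Y cells grown 2 days, loaded with 10 μM Fluo-4/AM for 1 h at 37 °C in serum-free medium, washed with Krebs-HEPES and held 15 min at room temperature. Compound applied 15 min before 70 mM KCl.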

| Structure (SMILES) | IC50 [µM] | inhibition [%] |
| --- | --- | --- |
| CCOC(=O)C1=C(C)NC(c2ccc(Cl)cc2)=CC1c1ccccc1 (stereo not drawn) | 9.3 |  |
| CC1=C(C(=O)SC(C)(C)C)C(c2ccc(C)cc2)C=C(c2ccccc2)N1 (stereo not drawn) | 56.2 |  |
| CCOC(=O)C1=C(C)NC(c2ccc(Cl)cc2)=CC1c1cccc(OC)c1 (stereo not drawn) | 15.1 | 48 |
| CCOC(=O)C1=C(CC)NC(c2ccccc2)=CC1c1ccccc1 (stereo not drawn) | 12.8 |  |
| CCOC(=O)C1=C(C)NC(c2ccccc2)=CC1c1ccccc1 (stereo not drawn) | 18.7 |  |
| CCOC(=O)C1=C(C)NC(c2ccccc2)=CC1c1ccc([N+](=O)[O-])cc1 (stereo not drawn) | 12.2 |  |
| CCCC1=C(C(=O)OCC)C(c2ccccc2)C=C(c2ccccc2)N1 (stereo not drawn) | 9.9 |  |
| CCOC(=O)C1=C(C)NC(c2ccc(C)cc2)=CC1c1cccs1 (stereo not drawn) | 14.9 | 36 |
| CCOC(=O)C1=C(C)NC(c2ccc(C)cc2)=CC1c1ccccc1[N+](=O)[O-] (stereo not drawn) | 44.1 |  |
| CC1=C(C(=O)SC(C)(C)C)C(c2ccc(C)cc2)C=C(c2ccc(C)cc2)N1 (stereo not drawn) | > 100 |  |
| CCOC(=O)C1=C(C)NC(c2ccc(Cl)cc2)=CC1c1ccccc1[N+](=O)[O-] (stereo not drawn) | 57.1 |  |
| O=C1CCCC2=C1C(c1ccccc1)C=C(c1ccccc1)N2 (stereo not drawn) | 24 |  |

System: SH-SY5Y
Assay: Neuroprotective activity against rotenone-oligomycin A-induced oxidative stress in human SH-SY5Y cells assessed as survival at 5 uM co-incubated rot/oligo for 24 hrs by MTT assay (Rvb =65.6 +/- 1.3%)
Type: functional
Details: read-out: Survival

| Structure (SMILES) | viability at 5 µM [%] |
| --- | --- |
| CCOC(=O)C1=C(C)NC(c2ccc(Cl)cc2)=CC1c1ccccc1 (stereo not drawn) | 82.7 |
| CC1=C(C(=O)SC(C)(C)C)C(c2ccc(C)cc2)C=C(c2ccccc2)N1 (stereo not drawn) | 83.3 |
| CCOC(=O)C1=C(C)NC(c2ccc(Cl)cc2)=CC1c1cccc(OC)c1 (stereo not drawn) | 81.9 |
| CCOC(=O)C1=C(CC)NC(c2ccccc2)=CC1c1ccccc1 (stereo not drawn) | 77.4 |
| CCOC(=O)C1=C(C)NC(c2ccccc2)=CC1c1ccccc1 (stereo not drawn) | 78.4 |
| CCOC(=O)C1=C(C)NC(c2ccccc2)=CC1c1ccc([N+](=O)[O-])cc1 (stereo not drawn) | 64.6 |
| CCCC1=C(C(=O)OCC)C(c2ccccc2)C=C(c2ccccc2)N1 (stereo not drawn) | 80.5 |
| CCOC(=O)C1=C(C)NC(c2ccc(C)cc2)=CC1c1cccs1 (stereo not drawn) | 81.9 |
| CCOC(=O)C1=C(C)NC(c2ccc(C)cc2)=CC1c1ccccc1[N+](=O)[O-] (stereo not drawn) | 69.9 |
| CC1=C(C(=O)SC(C)(C)C)C(c2ccc(C)cc2)C=C(c2ccc(C)cc2)N1 (stereo not drawn) | 79.9 |
| CCOC(=O)C1=C(C)NC(c2ccc(Cl)cc2)=CC1c1ccccc1[N+](=O)[O-] (stereo not drawn) | 60 |
| O=C1CCCC2=C1C(c1ccccc1)C=C(c1ccccc1)N2 (stereo not drawn) | 80.3 |

System: SH-SY5Y
Assay: Neuroprotective activity against K+ induced Ca2+ overload in human SH-SY5Y cells assessed as survival at 5 uM after 24 hrs by MTT assay (reference value: 52.1 +/- 3.5%)
Type: functional
Details: read-out: Survival

| Structure (SMILES) | viability at 5 µM [%] |
| --- | --- |
| CCOC(=O)C1=C(C)NC(c2ccc(Cl)cc2)=CC1c1ccccc1 (stereo not drawn) | 69.4 |
| CC1=C(C(=O)SC(C)(C)C)C(c2ccc(C)cc2)C=C(c2ccccc2)N1 (stereo not drawn) | 67.4 |
| CCOC(=O)C1=C(C)NC(c2ccc(Cl)cc2)=CC1c1cccc(OC)c1 (stereo not drawn) | 72.7 |
| CCOC(=O)C1=C(CC)NC(c2ccccc2)=CC1c1ccccc1 (stereo not drawn) | 67.3 |
| CCOC(=O)C1=C(C)NC(c2ccccc2)=CC1c1ccccc1 (stereo not drawn) | 67.6 |
| CCOC(=O)C1=C(C)NC(c2ccccc2)=CC1c1ccc([N+](=O)[O-])cc1 (stereo not drawn) | 64.6 |
| CCCC1=C(C(=O)OCC)C(c2ccccc2)C=C(c2ccccc2)N1 (stereo not drawn) | 65.4 |
| CCOC(=O)C1=C(C)NC(c2ccc(C)cc2)=CC1c1cccs1 (stereo not drawn) | 75.6 |
| CCOC(=O)C1=C(C)NC(c2ccc(C)cc2)=CC1c1ccccc1[N+](=O)[O-] (stereo not drawn) | 62.9 |
| CC1=C(C(=O)SC(C)(C)C)C(c2ccc(C)cc2)C=C(c2ccc(C)cc2)N1 (stereo not drawn) | 69.9 |
| CCOC(=O)C1=C(C)NC(c2ccc(Cl)cc2)=CC1c1ccccc1[N+](=O)[O-] (stereo not drawn) | 59.3 |
| O=C1CCCC2=C1C(c1ccccc1)C=C(c1ccccc1)N2 (stereo not drawn) | 66.4 |

System: SH-SY5Y
Assay: Neuroprotective activity against K+ induced Ca2+ overload in human SH-SY5Y cells assessed as protection at 5 uM after 24 hrs by MTT assay relative to control
Type: functional
Details: not given
How it was run: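 SH-SY5Y cells, 1 × 10⁵/well, 1% FBS medium, up to 13 passages. Compound diluted from 10⁻² M DMSO stock to 5 μM and co-incubated 24 h with 70 mM K⁺ (hypertonic); DMSO-only controls. MTT at 5 mg/mL for 2 h at 37 °C, read at 540 nm. % protection computed against basal as 100% survival and normalized to K⁺ toxicity; at least five cultures in triplicate.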

| Structure (SMILES) | Activity [%] |
| --- | --- |
| CCOC(=O)C1=C(C)NC(c2ccc(Cl)cc2)=CC1c1ccccc1 (stereo not drawn) | 36.6 |
| CC1=C(C(=O)SC(C)(C)C)C(c2ccc(C)cc2)C=C(c2ccccc2)N1 (stereo not drawn) | 30.4 |
| CCOC(=O)C1=C(C)NC(c2ccc(Cl)cc2)=CC1c1cccc(OC)c1 (stereo not drawn) | 40.1 |
| CCOC(=O)C1=C(CC)NC(c2ccccc2)=CC1c1ccccc1 (stereo not drawn) | 31.4 |
| CCOC(=O)C1=C(C)NC(c2ccccc2)=CC1c1ccccc1 (stereo not drawn) | 34.6 |
| CCOC(=O)C1=C(C)NC(c2ccccc2)=CC1c1ccc([N+](=O)[O-])cc1 (stereo not drawn) | 23.5 |
| CCCC1=C(C(=O)OCC)C(c2ccccc2)C=C(c2ccccc2)N1 (stereo not drawn) | 23.3 |
| CCOC(=O)C1=C(C)NC(c2ccc(C)cc2)=CC1c1cccs1 (stereo not drawn) | 50.7 |
| CCOC(=O)C1=C(C)NC(c2ccc(C)cc2)=CC1c1ccccc1[N+](=O)[O-] (stereo not drawn) | 22.1 |
| CC1=C(C(=O)SC(C)(C)C)C(c2ccc(C)cc2)C=C(c2ccc(C)cc2)N1 (stereo not drawn) | 36.2 |
| CCOC(=O)C1=C(C)NC(c2ccc(Cl)cc2)=CC1c1ccccc1[N+](=O)[O-] (stereo not drawn) | 13.7 |
| O=C1CCCC2=C1C(c1ccccc1)C=C(c1ccccc1)N2 (stereo not drawn) | 28.2 |

System: SH-SY5Y
Assay: Neuroprotective activity against rotenone-oligomycin A-induced oxidative stress in human SH-SY5Y cells assessed as protection at 5 uM co-incubated rot/oligo for 24 hrs by MTT assay relative to control
Type: functional
Details: not given
How it was run: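 SH-SY5Y cells in 1% FBS medium co-incubated 24 h with compound and rotenone/oligomycin A (30/10 μM). Melatonin 0.3 μM was the positive control, and compounds were used at 5 μM. Viability by MTT reduction at 540 nm. % protection computed against basal as 100% and normalized to rot/olig toxicity; five to seven cultures in triplicate.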

| Structure (SMILES) | Activity [%] |
| --- | --- |
| CCOC(=O)C1=C(C)NC(c2ccc(Cl)cc2)=CC1c1ccccc1 (stereo not drawn) | 46.2 |
| CC1=C(C(=O)SC(C)(C)C)C(c2ccc(C)cc2)C=C(c2ccccc2)N1 (stereo not drawn) | 49.4 |
| CCOC(=O)C1=C(C)NC(c2ccc(Cl)cc2)=CC1c1cccc(OC)c1 (stereo not drawn) | 47.8 |
| CCOC(=O)C1=C(CC)NC(c2ccccc2)=CC1c1ccccc1 (stereo not drawn) | 32.8 |
| CCOC(=O)C1=C(C)NC(c2ccccc2)=CC1c1ccccc1 (stereo not drawn) | 32.5 |
| CCCC1=C(C(=O)OCC)C(c2ccccc2)C=C(c2ccccc2)N1 (stereo not drawn) | 42.9 |
| CCOC(=O)C1=C(C)NC(c2ccc(C)cc2)=CC1c1cccs1 (stereo not drawn) | 45.3 |
| CCOC(=O)C1=C(C)NC(c2ccc(C)cc2)=CC1c1ccccc1[N+](=O)[O-] (stereo not drawn) | 11.7 |
| CC1=C(C(=O)SC(C)(C)C)C(c2ccc(C)cc2)C=C(c2ccc(C)cc2)N1 (stereo not drawn) | 36.2 |
| O=C1CCCC2=C1C(c1ccccc1)C=C(c1ccccc1)N2 (stereo not drawn) | 39.8 |

System: SH-SY5Y
Assay: Neuroprotective activity against rotenone-oligomycin A-induced oxidative stress in human SH-SY5Y cells assessed as survival incubated with rot/oligo for 8 hrs followed by treated with compound at 5 uM for 16 hrs by MTT assay (Rvb =70.6 +/- 1.8%)
Type: functional
Details: read-out: Survival
How it was run: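 SH-SY5Y cells cultured 24 h, then exposed to rotenone/oligomycin A (30/10 μM) for 8 h at 37 °C. Stressor removed; compound in 1% FBS medium added for 16 h. DMSO-only control. MTT reduction (5 mg/mL, 2 h, 37 °C; OD 540 nm). Survival relative to untreated basal; mean ± SEM of five to seven cultures in triplicate.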

| Structure (SMILES) | viability at 5 µM [%] |
| --- | --- |
| CC1=C(C(=O)SC(C)(C)C)C(c2ccc(C)cc2)C=C(c2ccccc2)N1 (stereo not drawn) | 83.4 |
| CCOC(=O)C1=C(C)NC(c2ccc(Cl)cc2)=CC1c1cccc(OC)c1 (stereo not drawn) | 76.6 |
| CCCC1=C(C(=O)OCC)C(c2ccccc2)C=C(c2ccccc2)N1 (stereo not drawn) | 80.6 |
| CCOC(=O)C1=C(C)NC(c2ccc(C)cc2)=CC1c1cccs1 (stereo not drawn) | 77.5 |
